pIC50: −log10 of the molar value. The source made the active and inactive calls. No cut-off for these calls is given here.
Columns and labels:
[1] = target: T1, Nitric oxide synthase, inducible (Mus musculus) (UniProt P29477); test: Inhibition of iNOS in LPS and IFN-gamma-stimulated mouse RAW264.7 cells assessed as inhibition of nitrite accumulation at 100 uM after 15 hrs by Griess assay; assay type: cell-based
T1 sequence (whole entry): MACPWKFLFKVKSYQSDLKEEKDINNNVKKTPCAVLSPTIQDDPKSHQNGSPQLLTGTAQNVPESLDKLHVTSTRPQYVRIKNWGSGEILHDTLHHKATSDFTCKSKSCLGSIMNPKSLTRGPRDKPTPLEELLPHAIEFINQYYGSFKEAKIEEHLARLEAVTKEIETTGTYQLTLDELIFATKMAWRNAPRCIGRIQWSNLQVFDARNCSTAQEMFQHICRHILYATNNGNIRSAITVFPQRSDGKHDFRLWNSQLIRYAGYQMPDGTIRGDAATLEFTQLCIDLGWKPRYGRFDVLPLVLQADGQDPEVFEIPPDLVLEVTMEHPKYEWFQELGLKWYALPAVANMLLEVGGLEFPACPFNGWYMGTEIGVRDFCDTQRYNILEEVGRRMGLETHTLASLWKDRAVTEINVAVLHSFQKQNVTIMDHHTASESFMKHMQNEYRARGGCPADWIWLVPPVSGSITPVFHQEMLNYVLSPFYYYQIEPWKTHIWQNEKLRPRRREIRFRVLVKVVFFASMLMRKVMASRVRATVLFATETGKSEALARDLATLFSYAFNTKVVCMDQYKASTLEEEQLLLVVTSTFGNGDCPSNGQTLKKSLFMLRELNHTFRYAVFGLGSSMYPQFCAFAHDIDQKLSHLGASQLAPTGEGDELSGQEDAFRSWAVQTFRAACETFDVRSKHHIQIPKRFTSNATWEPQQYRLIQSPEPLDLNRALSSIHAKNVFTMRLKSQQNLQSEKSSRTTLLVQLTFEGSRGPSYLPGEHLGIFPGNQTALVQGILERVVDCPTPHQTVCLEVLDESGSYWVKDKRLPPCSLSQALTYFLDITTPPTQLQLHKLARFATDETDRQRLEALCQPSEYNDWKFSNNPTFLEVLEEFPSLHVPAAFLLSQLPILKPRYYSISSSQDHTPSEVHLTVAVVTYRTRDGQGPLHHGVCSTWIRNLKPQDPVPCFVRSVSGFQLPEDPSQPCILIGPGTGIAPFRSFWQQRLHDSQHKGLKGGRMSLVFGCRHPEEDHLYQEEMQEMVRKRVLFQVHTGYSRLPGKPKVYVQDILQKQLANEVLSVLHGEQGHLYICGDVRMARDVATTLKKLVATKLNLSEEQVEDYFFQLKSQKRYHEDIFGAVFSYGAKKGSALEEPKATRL
Summary of the method: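 RAW 264.7 macrophages seeded at 100,000 cells/well in RPMI 1640 with 5% FCS and grown 24 h. Stimulated with 40 U/ml γ-IFN and 50 ng/ml LPS, with compound at 100 µM in 1% DMSO, for 15 h at 37 °C. Supernatant nitrite measured with Griess reagent at 550 nm against an NaNO2 calibration; 6–8 determinations.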

[2] = target: T1, Nitric oxide synthase, inducible (Mus musculus); test: Binding affinity to oxygenase domain of mouse iNOS at 100 uM assessed as formation of enzyme-Fe3-ImH complex by UV-visible spectra analysis
[3] = target: T2, Nitric oxide synthase, inducible (Mus musculus, UniProt P29477); test: Inhibition of mouse recombinant iNOS expressed in Escherichia coli assessed as conversion of [gamma-14C]L-arginine to [14C]L-citrulline by radioactive assay
T2 sequence (P29477 whole entry): T1 sequence (whole entry)
Summary of the method: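 CaCl2/CaM present for nNOS (S. cerevisiae) and eNOS (E. coli) but omitted for iNOS (E. coli). Citrulline separated by Dowex cation exchange, then scintillation counting.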

[4] = target: T3, Nitric oxide synthase 3 (Bos taurus) (UniProt P29473); test: Inhibition of bovine eNOS expressed in insect Sf9 cells assessed as residual activity at 100 uM by Griess assay relative to control
T3 sequence (whole entry): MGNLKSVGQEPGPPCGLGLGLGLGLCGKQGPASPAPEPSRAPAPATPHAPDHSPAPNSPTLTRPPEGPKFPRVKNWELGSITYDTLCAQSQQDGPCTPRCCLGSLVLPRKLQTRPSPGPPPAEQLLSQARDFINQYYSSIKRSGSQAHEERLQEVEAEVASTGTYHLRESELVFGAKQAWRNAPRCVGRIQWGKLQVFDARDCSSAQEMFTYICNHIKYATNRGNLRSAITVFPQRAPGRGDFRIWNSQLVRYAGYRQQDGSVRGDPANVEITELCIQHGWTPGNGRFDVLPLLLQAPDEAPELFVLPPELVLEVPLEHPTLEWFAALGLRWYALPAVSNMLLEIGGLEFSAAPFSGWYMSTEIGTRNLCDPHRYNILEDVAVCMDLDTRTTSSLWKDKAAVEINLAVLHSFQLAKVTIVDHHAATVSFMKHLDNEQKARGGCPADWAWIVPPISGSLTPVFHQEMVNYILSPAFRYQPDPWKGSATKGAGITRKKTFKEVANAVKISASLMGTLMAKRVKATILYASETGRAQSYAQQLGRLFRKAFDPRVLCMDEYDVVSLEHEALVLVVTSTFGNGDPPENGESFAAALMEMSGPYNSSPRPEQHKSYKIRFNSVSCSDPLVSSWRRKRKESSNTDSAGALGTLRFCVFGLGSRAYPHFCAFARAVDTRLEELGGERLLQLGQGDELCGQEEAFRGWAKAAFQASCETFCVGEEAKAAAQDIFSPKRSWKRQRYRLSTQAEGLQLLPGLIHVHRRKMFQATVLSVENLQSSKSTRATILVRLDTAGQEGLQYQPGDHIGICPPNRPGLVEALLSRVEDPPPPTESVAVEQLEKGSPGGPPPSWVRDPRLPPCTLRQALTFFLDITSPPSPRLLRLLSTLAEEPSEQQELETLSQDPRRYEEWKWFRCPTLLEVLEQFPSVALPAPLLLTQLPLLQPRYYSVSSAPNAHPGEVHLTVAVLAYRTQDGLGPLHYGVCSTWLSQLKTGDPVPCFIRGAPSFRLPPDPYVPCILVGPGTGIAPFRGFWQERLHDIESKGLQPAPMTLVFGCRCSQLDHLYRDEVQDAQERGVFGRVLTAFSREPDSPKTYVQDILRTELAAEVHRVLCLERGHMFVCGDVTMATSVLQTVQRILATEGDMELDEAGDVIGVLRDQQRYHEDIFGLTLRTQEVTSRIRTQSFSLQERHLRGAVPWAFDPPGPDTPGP
Summary of the method: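 Bovine eNOS from Sf9 cells. Reaction: triethanolamine buffer pH 7.5, 0.5 mM Ca2+, 10 µg/ml CaM, 10 µM H4B, FAD, FMN, 0.5 mM NADPH, 1 mM L-arginine, with 100 µM compound, 20 min at 37 °C. After NADPH removal by LDH/pyruvate, nitrite measured by Griess at 543 nm. Expressed as % residual activity versus 1% DMSO control, 5 experiments.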

[5] = Lipophilicity, log D at pH 7.4 by HPLC method; settings: buffer

Structure (SMILES)	inhibition [1]	Activity [2]	pIC50 [3]	Activity [4]	logD [5]
CC1=CC2=NCC(C(=O)c3ccc(OCc4ccc(C#N)cc4)cc3)CN2C=C1.[O-][Cl+3]([O-])([O-])O (stereo not drawn)	93%				
CC1=CC2=NCC(C(=O)c3ccc4cc(C)ccc4c3)CN2C=C1.[O-][Cl+3]([O-])([O-])O (stereo not drawn)	86%	Active	4.54	49%	
CC1=CC2=NCC(C(=O)c3ccc4ccccc4c3)CN2C=C1 (stereo not drawn)				50%	1.7
COc1ccc(-c2ccc(C(=O)C3CN=C4C=C(C)C=CN4C3)cc2)cc1.Cl (stereo not drawn)	96%	Active	4.74		
CC(=N)NCc1cccc(CN)c1				107%	
CC1=CC=CC2=NCC(C(=O)c3ccc(Br)cc3)CN12 (stereo not drawn)				93%	
CC1=CC=CC2=NCC(C(=O)c3ccc(F)cc3)CN12.[O-][Cl+3]([O-])([O-])O (stereo not drawn)	44%	Active		41%	
COc1ccc(C(=O)C2CN=C3C=CC=C(C)N3C2)cc1OC.[O-][Cl+3]([O-])([O-])O (stereo not drawn)	70%			90%	1.5
O=C(c1ccc2ccccc2c1)C1CN=C2C=CC=CN2C1 (stereo not drawn)				80%	
COc1ccc(C(=O)C2CN=C3C=C(C)C=CN3C2)cc1F.[O-][Cl+3]([O-])([O-])O (stereo not drawn)	64%	Active			
CC1=CC2=NCC(C(=O)c3ccc(-c4ccc(Br)cc4)cc3)CN2C=C1.[O-][Cl+3]([O-])([O-])O (stereo not drawn)	98%	Active	4.55		2.7
CCSC(=N)N				27%	
CC1=CC2=NCC(C(=O)c3ccc(OCc4ccc(Br)cc4)cc3)CN2C=C1.Cl (stereo not drawn)	96%				
CC1=CC=CC2=NCC(C(=O)c3ccc(C)cc3)CN12.[O-][Cl+3]([O-])([O-])O (stereo not drawn)	72%			101%	1.6
CC1=CC2=NCC(C(=O)c3ccc4cc(C)ccc4c3)CN2C(C)=C1.[O-][Cl+3]([O-])([O-])O (stereo not drawn)	89%	Active	4.46		2.2
CC1=CC2=NCC(C(=O)c3ccc(F)cc3)CN2C=C1 (stereo not drawn)				37%	
N=C(NCCC[C@H](N)C(=O)O)N[N+](=O)[O-]		Active			
CCCNC(=N)NCCC[C@H](N)C(=O)O				93%	
CC1=CC2=NCC(C(=O)c3ccc(-c4ccccc4)cc3)CN2C=C1 (stereo not drawn)				17%	
CC1=CC2=NCC(C(=O)c3ccc(OCc4ccc(Cl)cc4)cc3)CN2C=C1.[O-][Cl+3]([O-])([O-])O (stereo not drawn)	92%				
CC1=CC2=NCC(C(=O)c3ccc(-c4ccc(C#N)cc4)cc3)CN2C=C1.Cl (stereo not drawn)	82%	Active	4.30		
COc1ccc2cc(C(=O)C3CN=C4C=C(C)C=CN4C3)ccc2c1 (stereo not drawn)				80%	
CC1=CC2=NCC(C(=O)c3ccc(Cl)cc3)CN2C=C1 (stereo not drawn)				20%	
CC1=CC2=NCC(C(=O)c3ccc(Br)cc3)CN2C=C1 (stereo not drawn)				72%	
O=C(c1ccc(Br)cc1)C1CN=C2C=CC=CN2C1 (stereo not drawn)				86%	
CC1=CC2=NCC(C(=O)c3ccccc3)CN2C=C1 (stereo not drawn)				40%	
O=C(c1ccc(Cl)c(Cl)c1)C1CN=C2C=CC=CN2C1.[O-][Cl+3]([O-])([O-])O (stereo not drawn)	59%	Active		83%	1.8
CC1=CC2=NCC(C(=O)c3ccc(-c4ccc(Br)cc4)cc3)CN2C(C)=C1 (stereo not drawn)			3.92		
CC1=CC=CC2=NCC(C(=O)c3ccc4ccccc4c3)CN12 (stereo not drawn)				75%	
